Compound activity (PubChem)
RanGTP-Imp inh = inhibitors of RanGTP-importin-beta interaction, primary screen, biochemical, FRET, CFP-Ran, YFP-importin-beta, homogeneous; inhibition, % (test concentration not listed); cell-free CFP-Ran/YFP-importin-beta FRET ratio; Ran GTPase (GTP-bound) - importin-beta complex; 1.1% of 300,000 active;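 active = more than half of the replicate wells show a fall in the fluorescence ratio signal beyond about 16%, limit read from the data, passing the limit was not always enough; inconclusive = exactly half of the replicate wells pass the set limit; inactive = fewer than half of replicates pass the limit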
PERK inh = block of dimerizer-induced PERK translation repression, primary screen, PERK inhibitor project, CHO PERK-DD cells, SEAP luminescence, HTS; AID 1416, 2008; CHO PERK-DD fusion, SEAP luminescence translation reporter; 0.17% of 220,000 active; inhibition, % at 5.6 µM;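 active = inhibition above the mean inhibition of all tested compounds plus 3 SD, set separately per screening campaign, cut at about 2.9% in these data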;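 also: PERK kinase domain activated by AP20187 dimerizer at 100 nM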
Runt-CBFb FRET = inhibitors of RUNX1 Runt–CBFb binding, primary screen, biochemical, FRET, Cerulean-Runt, Venus-CBFb, uHTS | Runt-related transcription factor 1 (Homo sapiens) + Core-binding factor subunit beta … | Cerulean-Runt/Venus-CBFb FRET ratio 530/480, 1 h | inhibition, % at 20 µM | 0.46% of 220,000 active;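 active = inhibition over about 50% at 20 µM in the single-dose screen, limit read from the data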
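Schedule: protein complex preformed 1 h, compound exposure 1 h, room temperature, dark; test system: Cerulean-labeled Runt domain protein; amount: 100 nM per protein; buffer or medium: Tris 50 mM pH 7.5, KCl, K2SO4, 0.01% BSA; read-out: loss of energy transfer signal; detection: FRET fluorescence; controls: 5 µM unlabeled CBFb as full-inhibition high control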
Runt-SMMHC FRET = inhibitors of RUNX1 Runt–CBFb-SMMHC binding, primary screen, biochemical, FRET, Cerulean-Runt, Venus-CBFb-SMMHC, uHTS; Runt-related transcription factor 1 (Homo sapiens) + Core-binding factor subunit beta …; Cerulean-Runt/Venus-CBFb-SMMHC FRET ratio 530/480, 1 h; inhibition, % at 20 µM; 0.74% of 220,000 active; AID 1434, 2008;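 active = mean inhibition across duplicate retests at 20 µM reaching about 50%, limit read from the data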;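 also: inhibitors lower the FRET ratio by blocking Runt binding to CBFb-SMMHC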
Hck Nef HTS = inhibitors of Nef-activated human Hck kinase, primary screen, biochemical, Z-Lyte FRET, 384-well, Hck-YEEI. Tyrosine-protein kinase HCK (Homo sapiens), P08631. Recombinant Hck-YEEI plus Nef, Z-Lyte FRET kinase assay. inhibition, % at 20 µM. 0.68% of 220,000 active;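 active = Hck-Nef kinase inhibition above about 50%, limit read from the data; inactive = inhibition below that limit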
eIF4E-4G inh = eIF4E–eIF4G protein interaction inhibitors, primary screen, biochemical, uHTS, TR-FRET, eIF4GI fragment; Eukaryotic translation initiation factor 4E (Mus musculus) + Eukaryotic translation …; TR-FRET eIF4E-eIF4GI(517-606) binding, 2 h; inhibition, % at 21.7 µM; 0.37% of 220,000 active;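 active = inhibition above about 30%, limit read from the data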
RUNX1 CBFb TR = inhibitors of RUNX1 Runt–CBFb binding, biochemical, TR-FRET; shares compounds with Runt-CBFb FRET; TR-FRET RUNX1 Runt domain-CBFb binding; inhibition, % at 20 µM; 20% of 480 active; AID 1502, 2009; in the data active = inhibition above about 40%
Hck Nef conf = retest of Hck:Nef kinase inhibitor hits, confirmation, biochemical, Z-Lyte FRET, 384-well, p-Tyr peptide counterscreen; shares compounds with Hck Nef HTS; Recombinant Hck-YEEI:Nef, Z-Lyte FRET kinase assay; calls only at 10 µM; 28% of 1,300 active; AID 463188, 2010;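 active = average inhibition of at least 50%, with Z-scores no higher than 3 in both the phospho-tyrosine peptide and fluorescence counterscreens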
Each line names hits and unclear results; the compound was inactive in the other large screens (follow-up assays come after a bar, where shown). Hits are enriched below; roughly 2.2% of the tested compounds scored in any of these assays.

CC(C)C(C)(C#N)NC(=O)CSc1nnc(-c2ccncc2)n1Cc1ccccc1 (stereo not drawn)	Runt-CBFb FRET 56.4 | RUNX1 CBFb TR inactive
O=C(CCNS(=O)(=O)c1ccc(Cl)cc1)N1CCCC1	none (no result: PERK inh, Runt-CBFb FRET, Runt-SMMHC FRET, Hck Nef HTS, eIF4E-4G inh)
COc1ccc(-n2c(N)c(C(=O)NCc3ccco3)c3nc4ccccc4nc32)cc1	RanGTP-Imp inh 37.4, Runt-CBFb FRET 50.7, Runt-SMMHC FRET 120.0, Hck Nef HTS 68.9 | RUNX1 CBFb TR inactive | Hck Nef conf inactive
O=C(Cn1nnc(-c2ccccc2)n1)N/N=C/c1cccc([N+](=O)[O-])c1	none
CN1c2ccsc2C(O)=C(C(=S)Nc2ccccc2)S1(=O)=O	RanGTP-Imp inh 89, Runt-CBFb FRET 53, Runt-SMMHC FRET 91 | RUNX1 CBFb TR inactive
COc1cc(C2C(C#N)=C(N)Oc3cc(C)n(CC4CCCO4)c(=O)c32)cc2c1OCO2 (stereo not drawn)	none
c1coc(-c2nc(-c3ccco3)c(-c3ccco3)nc2-c2ccco2)c1	RanGTP-Imp inh 59.6, Runt-CBFb FRET 51.1, Hck Nef HTS 59.8 | RUNX1 CBFb TR inactive | Hck Nef conf inactive
N=c1oc2ccc3ccccc3c2cc1-c1nnc2n1CCCCC2	Runt-CBFb FRET 51.8, Runt-SMMHC FRET 107.5 (no result: RanGTP-Imp inh, eIF4E-4G inh) | RUNX1 CBFb TR inactive
O=C(O)CSc1c2c(nc3cc(C(=O)N4CCOCC4)ccc13)CCCC2	RanGTP-Imp inh 31, Runt-CBFb FRET 59, Runt-SMMHC FRET 102 | RUNX1 CBFb TR inactive
O=C(Oc1cc2oc(=O)c3c(c2cc1Cl)CCCC3)c1cccs1	Runt-CBFb FRET 76.4, Runt-SMMHC FRET 133.1, Hck Nef HTS 77.9 (not shown: RanGTP-Imp inh) | RUNX1 CBFb TR inactive
O=C(NCCCN1CCOCC1)c1sc2cc([N+](=O)[O-])ccc2c1Cl	Runt-CBFb FRET 50 | RUNX1 CBFb TR inactive
CCCNC(=O)CS(=O)(=O)Cc1nc(-c2ccccc2C)oc1C	none
S=c1nc(-c2cc(Cl)ccc2Cl)[nH][nH]1	Runt-CBFb FRET 57 | RUNX1 CBFb TR inactive
Cc1c(C(=O)N2CCOCC2)sc(NC(=O)CCl)c1C#N	none (no result: PERK inh, Runt-CBFb FRET, Runt-SMMHC FRET, Hck Nef HTS, eIF4E-4G inh)
Cc1ccc(S(=O)(=O)N2CCOCC2)cc1C(=O)N1C(=O)c2cccc(N)c2C1=O	none
Clc1ccccc1-c1ncc2ccccn12	none
CCCn1nc(NS(C)(=O)=O)c2cc3cccc(C)c3nc21	none
Cc1ccc(-n2c(C)cc(/C=C3\SC(=O)NC3=O)c2C)cc1	none (no result: PERK inh, Runt-CBFb FRET, Runt-SMMHC FRET, Hck Nef HTS, eIF4E-4G inh)
CCNc1ccc2c(Cl)cc(=O)oc2c1	RanGTP-Imp inh 36.4, Runt-CBFb FRET 54.6, Runt-SMMHC FRET 95.3, Hck Nef HTS 51.9 | RUNX1 CBFb TR inactive | Hck Nef conf inactive
CC(C)(C)OC(=O)N1CCC(C(=O)N2CCOCC2)CC1	Runt-CBFb FRET 84 | RUNX1 CBFb TR inactive
CCn1c(O)c(/C=N/NC(=O)c2ccncc2)c(=O)n(CC)c1=S	Runt-CBFb FRET 58.8, Runt-SMMHC FRET 63.2 | RUNX1 CBFb TR inactive
